This note sets out measurements from ChEMBL document CHEMBL4177577, “Lipophilic methylene violet analogues as modulators of mitochondrial function and dysfunction” (Bioorg Med Chem, 2017).

A short description of data set [1]: Cytotoxicity in human Friedreich's ataxia lymphocytes assessed as reduction in cell viability at 2.5 uM incubated for 48 hrs by Live/Dead cell viability assay. The note with it: friedreich's ataxia lymphocyte. The format is cell-based. In outline: (§1)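 FRDA lymphocytes (5×10^5 cells/mL) were kept in glucose-free medium (25 mM galactose) with compound at 37 °C and 5% CO₂ for 24 or 48 h. Cells were washed, stained with 0.1 μM calcein AM (live) and 0.2 μM EthD-1 (dead) for 15 min at 37 °C and analysed by flow cytometry (10,000 events). Duplicates were run in two independent runs.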

Data set [2] has as its system Friedreich's ataxia lymphocyte. As to the kind of experiment: Inhibition of ROS generation in human Friedreich's ataxia lymphocytes at 250 and 2500 nM incubated for 16 hrs by DCFH-DA staining based FACS method. The format is functional, cell-based. In a few lines: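 FRDA lymphocytes (GM15850; 5×10^5 cells/mL) were pretreated with compound for 16 h at 37 °C, then exposed to 5 mM diethyl maleate for 80 min to deplete glutathione. Cells were loaded with 10 μM DCFH-DA in PBS with 20 mM glucose for 25 min at 37 °C and DCF was read by flow cytometry (10,000 events). Median fluorescence is given as % of the DEM-treated control; duplicates in two runs.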

Data set [3] deals with Friedreich's ataxia fibroblast (Homo sapiens). As to the kind of experiment: Cytoprotection against buthionine sulfoximine-induced cytotoxicity in human Friedreich's ataxia fibroblasts assessed as increase in cell viability at 25 to 1000 nM pre-incubated before buthionine sulfoximine challenge for 48 hrs by Live/Dead cell viability assay.
Data set [4] can be described thus: Induction of mitochondrial membrane potential preservation in human Friedreich's ataxia lymphocytes assessed as JC1 dye aggregates level at 5 uM pre-incubated for 16 hrs by JC1 staining based assay (reference value: 69.8%).
Data set [5] concerns Friedreich's ataxia lymphocyte. The experiment in a line: Cytoprotection against rotenone-induced cytotoxicity in human Friedreich's ataxia lymphocytes assessed as increase in cell viability at 0.25 and 2.5 uM pre-incubated for 12 hrs in glucose-free media followed by rotenone challenge for 24 hrs by Live/Dead cell viability assay. The format is functional, cell-based. In a few lines:
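FRDA lymphocytes (5×10^5 cells/mL) in glucose-free medium with 25 mM galactose were pretreated with compounds at 37 °C, then exposed to 50 nM rotenone for 24 h. Cells were stained with 0.1 μM calcein AM and 0.2 μM EthD-1 for 15 min at 37 °C and run on flow cytometry (10,000 events). Live cells are given as % of control; two independent runs in duplicate.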

Data set [6] can be described thus: Induction of mitochondrial membrane potential preservation in human Friedreich's ataxia lymphocytes assessed as JC1 dye monomer level at 5 uM pre-incubated for 16 hrs by JC1 staining based assay (reference value: 10.1%).
Data set [7] has as its system Friedreich's ataxia lymphocyte. As to the kind of experiment: Effect on ATP level in human Friedreich's ataxia lymphocytes at 100 to 5000 nM incubated for 24 hrs by luminescence based assay. The format is functional, cell-based. In a few lines: (§2)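 Lymphocytes (2×10^5 cells/mL) were treated with compound at final 0.1, 0.5 or 5 μM (DMSO <0.5%) in glucose-free medium (25 mM galactose) for 24 h at 37 °C. Total intracellular ATP was read by a bioluminescence kit and given as % of untreated control. Data are the mean of at least three independent experiments.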

Data set [8] in a line: Cytotoxicity in human Friedreich's ataxia lymphocytes assessed as reduction in cell viability at 2.5 uM incubated for 24 hrs by Live/Dead cell viability assay. The format is cell-based. As to conditions: friedreich's ataxia lymphocyte. In a few lines: as §1
For data set [9], the system named is Friedreich's ataxia lymphocyte. As to the kind of experiment: Effect on ATP level in human Friedreich's ataxia lymphocytes at 100 nM incubated for 24 hrs by luminescence based assay. It is filed as functional, cell-based. In a few lines:
as §2

The species named for data set [10] is Bos taurus. The experiment in a line: Effect on NADH-ubiquinone oxidoreductase in bovine heart submitochondrial particles assessed as induction of electron flow from complex-1 by measuring NADH oxidation at 5 uM in presence of 50 nM rotenone using NADH and coenzyme Q1 by spectrophotomery. In outline:
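Submitochondrial particles (30 μg/mL) were preincubated 5 min at 30 °C with compound in 50 mM phosphate buffer, pH 7.4, with 0.25 M sucrose, 1 mM MgCl₂, 2 μM antimycin A and 2 mM KCN. The reaction was started with 75 μM NADH plus 15 μM coenzyme Q₁, and NADH loss was followed at 340 nm. Values are the mean of two independent experiments in duplicate.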

Data set [11] is described as follows: Reduction in ATP level in human Friedreich's ataxia lymphocytes at 5 uM incubated for 24 hrs by luminescence based assay. It is filed as ADME, cell-based. As to conditions: friedreich's ataxia lymphocyte. In a few lines:
as §2

In data set [12] the test system is Friedreich's ataxia lymphocyte. The experiment in a line: Increase in ATP level in human Friedreich's ataxia lymphocytes at 0.5 uM incubated for 24 hrs by luminescence based assay. It is filed as functional, cell-based. In a few lines:
as §2

Data set [13] deals with Friedreich's ataxia lymphocyte. The experiment in a line: Increase in ATP level in human Friedreich's ataxia lymphocytes at 0.1 uM incubated for 24 hrs by luminescence based assay. The format is functional, cell-based. In outline:
as §2

Calls of active or inactive are those of the source. No cut-off for these calls is given here.

For `CCCCCCCCCCCCCCCN(CCCCCCCCCCCCCCC)c1ccc2nc3ccc(=O)cc-3sc2c1`, the Activity result in data set [1] was “Non-Toxic”; in data set [3], “Dose-dependent effect”; in data set [4], 88.2%; in data set [6], 11.7%; in data set [8], “Non-Toxic”. Besides, the “ROS generation inhibition (qualitative)” value in data set [2] was “Active”. In addition, in [5], the outcome was Active. For the same compound, in data set [7], the result was inactive.
As for `CN(C)c1ccc2nc3ccc(=[N+](C)C)cc-3sc2c1`, the outcome in [5] and in [10] was Active. The outcome in data set [9] was inactive.
On to `CCCCCCCCCCCCCCCN(CCCC)c1ccc2nc3ccc(=O)cc-3sc2c1`, for which the Activity result was “Non-Toxic” in [1]; “Dose-dependent effect” in data set [3]; 89.3% in data set [4]; 10.6% in data set [6]; “Toxic” in data set [11]; “Non-Toxic” in [8]. In addition, the “ROS generation inhibition (qualitative)” value in data set [2] was “Dose-dependent effect”. For the same compound, the result in data set [5], in data set [10], in data set [12] and in [13] was Active.
Take `CCCCCCCCCCCCCCCN(C)c1ccc2nc3ccc(=O)cc-3sc2c1`: the Activity entry was “Non-Toxic” in data set [1]; “Dose-dependent effect” in [3]; 85.2% in data set [4]; 14.7% in [6]; “Toxic” in [11]; “Non-Toxic” in data set [8]. Besides, the “ROS generation inhibition (qualitative)” value in data set [2] was “Dose-dependent effect”. Also, the outcome in [5], in data set [12] and in data set [13] was Active.
Consider `CN(C)c1ccc2nc3ccc(N(C)C)cc3[s+]c2c1.[Cl-]` [METHYLENE BLUE ANHYDROUS], for which the Activity result is on record as “Toxic” in [1], 41.7% in data set [4], 58.1% in [6] and “Toxic” in data set [8].
As to `CCCCCCCCCCN(CCCCCCCCCC)c1ccc2nc3ccc(=O)cc-3sc2c1`, the Activity entry is “Non-Toxic” in data set [1]; “Dose-dependent effect” in data set [3]; 85.7% in data set [4]; 14.3% in [6]; “Non-Toxic” in data set [8]. Moreover, the “ROS generation inhibition (qualitative)” value in data set [2] is “Active”. Further, the result in [5] was Active. In addition, in data set [7], the outcome was inactive.
Regarding `CCCCN(CCCC)c1ccc2nc3ccc(=O)cc-3sc2c1`, the Activity entry in data set [1] was “Toxic”; in [3], “Dose-dependent effect”; in data set [4], 74.2%; in data set [6], 25.6%. Also, in data set [2], the “ROS generation inhibition (qualitative)” value is “Active”. Also, the outcome in data set [5] was Active. For the same compound, in [9], the result was inactive.
Regarding `CN(C)c1ccc(C(=C2C=CC(=[N+](C)C)C=C2)c2ccc(N(C)C)cc2)cc1.[Cl-]` [GENTIAN VIOLET], in [2], the “ROS generation inhibition (qualitative)” value was “Active”. The Activity in data set [4] is on record as 72.6%; in data set [6], 27.3%. The result in data set [5] and in data set [10] was Active. For the same compound, the result in [9] was inactive.
